# Screening results from PubChem.
# Compounds with a hit are over-represented: about 5.1% of the library has one in this group of screens.
# APP 5'UTR act – APP 5'UTR luciferase reporter activation. SH-SY5Y APP 5'UTR luciferase reporter, luminescence; zero percent = DMSO vehicle wells. activation, % at 2 µM. actives 1% (n = 190,000);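 active = activation above a set limit, based on mean plus 3 SD of controls, cut at about 140% in these data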
# STAT1 activator – activators of IFN-gamma induced STAT1 signaling; activation (% of control), % at 5.5 µM; actives 2.6% (n = 200,000); NIH 3T3 STAT1-luciferase reporter, luminescence; 100% = IFN-gamma alone, no compound; AID 932;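 active = activation above the screen-wide mean activation plus 3 SD, cut at about 130% in these data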
# STAT1 blocker – reduces IFN-gamma driven STAT1 reporter signal; inhibition, % at 5.5 µM; actives 0.35% (n = 200,000); NIH 3T3 STAT1-luciferase reporter, luminescence; AID 920;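 active = inhibition above a set limit, the mean inhibition across all tested compounds plus 3 SD, cut at about 34% in these data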
# NF-kB neuron act – raises NF-kB expression in human neuronal cells. NF-kB reporter expression; hits give high values. fold change at 12.5 µM. actives 1.6% (n = 190,000). AID 1239; in the data active = fold change above about 3.3
# STAT3 inh-1 – STAT3 signaling inhibition | U3A cells, IL-6 STAT3-luciferase reporter, luminescence; host cell line lacks STAT1 | inhibition, % at 5.5 µM | actives 0.89% (n = 190,000) | AID 862;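 active = inhibition above the mean inhibition across all screened compounds plus 3 SD, cut at about 44% in these data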
# STAT3 act – increases IL-6 driven STAT3 reporter signal; U3A cells, IL-6 STAT3-luciferase reporter, luminescence; 100% = signal with IL-6 EC80 alone; activation (% of control), % at 5.6 µM; actives 0.91% (n = 190,000); AID 871;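 active = activation above the screen-wide mean of compound activation plus 3 SD, cut at about 130% in these data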
#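 System – human U3A cells carrying STAT3-luciferase construct · Probe or stimulus – Interleukin-6, 33 ng/mL · Schedule – compound 1 h, then IL-6 6 h at 37 °C · Signal – luminescence from STAT3-driven luciferase reporter · Evaluation – percent of IL-6-only median luminescence · Benchmarks – IL-6-only high control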
# STAT3 inh-2 – STAT3 inhibition, confirmation assay; shares compounds with STAT3 inh-1; U3A cells, IL-6 STAT3 luciferase reporter, luminescence; cell line lacks STAT1; inhibition, % at 5.7 µM; actives 45% (n = 1,200); AID 1265;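 active = inhibition above the hit cutoff computed for the primary STAT3 screen, cut at about 44% in these data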
# NFkB inh 2 – inhibits NF-kappaB, counter-screen to STAT3 inhibitors; actives 36% (n = 1,200); shares compounds with STAT3 inh-1; HEK293T NF-kB luciferase reporter, TNF-alpha induced; inhibition, % at 5.7 µM;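 active = inhibition above the mean of solvent-only control wells plus 3 SD, cutoff set per campaign, cut at about 13% in these data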
# STAT1 inh 2 – inhibits STAT1, counter-screen to STAT3 inhibitors. inhibition, % at 5.7 µM. AID 1317. actives 27% (n = 1,200). NIH 3T3 STAT1-luciferase reporter, IFN-gamma induced, luminescence. shares compounds with STAT3 inh-1;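 active = inhibition above the mean plus 3 SD of solvent-only control wells, limit set per screening run, cut at about 16% in these data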
# A number is an active result; i = inactive; nt = no result shown.
SMILES,APP 5'UTR act,STAT1 activator,STAT1 blocker,NF-kB neuron act,STAT3 inh-1,STAT3 act,STAT3 inh-2,NFkB inh 2,STAT1 inh 2
Cc1ccc(C)c(NC(=O)CN(C)C(=O)c2nn(C)c(=O)c3ccccc23)c1,i,i,i,i,i,i,nt,nt,nt
Cc1ccc2cc(C#N)c(NCCNC(=O)C3CC3)nc2c1C,i,i,i,i,56,i,i,i,i
O=C(COc1ccc(Cl)cc1)Nc1ccc(N2CCN(C(=O)c3ccco3)CC2)cc1,i,i,i,i,60.7,i,i,i,i
COc1ccc(C(=O)Nc2ccc(S(=O)(=O)N3CCc4ccccc43)cc2)cc1,i,i,i,i,51,i,i,13,i
CN=C1S/C(=C\c2cc(C)n(-c3ccccc3F)c2C)C(=O)N1C,i,i,i,i,56,i,i,i,i
Cc1cc(C)nc(Nc2n[nH]c(-c3ccc(C(C)(C)C)cc3)n2)n1,i,i,i,i,47,i,i,i,i
COc1ccc(NS(=O)(=O)c2ccc(NC(=O)c3ccc(N(C)S(C)(=O)=O)cc3)cc2)c(OC)c1,i,i,i,i,73,i,84,26,24
N#Cc1c(NC(=O)CSc2ncn[nH]2)sc2c1CCCC2,nt,i,i,i,60.4,i,57.0,18.0,i
CCOc1ccc(C(=O)/C=C/c2ccc(SC)cc2)cc1,i,i,i,i,i,i,nt,nt,nt
C=CCNC(=S)NNC(=O)COc1ccc(Br)cc1,i,i,i,i,i,i,nt,nt,nt
Cc1ccc(CC(=O)Nc2ccncc2)cc1,i,i,i,i,46,i,52,i,24
COc1ccc(O)c(C(=O)CC(=O)c2ccccc2)c1,i,132,i,3.4,70,i,i,i,i
C=CCN1C(=O)C(CC(=O)Nc2ccc(OC)cc2)SC1=Nc1ccc(S(N)(=O)=O)cc1 (centres undefined),i,i,i,i,i,i,nt,nt,nt
O=c1c2ccccc2nc(N/N=C/c2ccc(O)cc2)n1O,i,i,i,i,52,i,i,16,34
Oc1ccc2ccccc2c1/C=N/Nc1nnc(-c2ncc[nH]2)c2ccccc12,i,i,i,i,i,i,nt,nt,nt
COc1cc(-c2csc(N3CCOCC3)n2)cc(OC)c1OC,i,i,i,i,i,i,nt,nt,nt
O=C(CCc1nnc(CCC2CCCCC2)o1)NCCc1ccccn1,i,i,i,i,i,i,nt,nt,nt
Cc1nc(NC(=O)/C=C/c2ccco2)sc1C,i,144,i,i,45,i,i,i,i
CC(C)Cn1cc(Cl)c(=O)n(CC(C)C)c1=O,i,i,i,i,i,i,nt,nt,nt
COc1ccc(CC(=O)Nc2cccc(-c3nnc(-c4cccc(C)c4)o3)c2)cc1OC,i,i,i,i,44,i,62,i,i
O=C(Nc1nc(-c2ccc(S(=O)(=O)N3CCOCC3)cc2)cs1)c1ccccc1,i,i,i,i,49.8,i,44.1,18.0,23.9
CC(=O)Nc1ccc2nc(SCC(=O)Nc3ccc(N4CCOCC4)c(Cl)c3)sc2c1,i,i,i,i,i,i,nt,nt,nt
COc1ccc(/C=N\n2nnc3ccccc32)cc1,191,i,i,i,93,i,62,32,i
O=C(O)CCC(=O)N1CCN(c2nc3ccccc3s2)CC1,i,i,i,i,i,i,nt,nt,nt
OC(COCc1cccs1)CN1CCN(c2cccc(C(F)(F)F)c2)CC1 (centres undefined),i,i,i,i,i,i,nt,nt,nt
SMILES,APP 5'UTR act,STAT1 activator,STAT1 blocker,NF-kB neuron act,STAT3 inh-1,STAT3 act,STAT3 inh-2,NFkB inh 2,STAT1 inh 2
Brc1cc2c(cc1/C=N/Nc1nc(N3CCOCC3)nc(N3CCOCC3)n1)OCO2,i,i,i,i,i,i,nt,nt,nt
CCC(C)(C)C1CCC(=NNc2nc3ccccc3[nH]2)CC1 (centres undefined),i,i,i,i,i,i,nt,nt,nt
CC(C)COc1ccc(C(=O)Nc2scc(-c3ccc(Cl)cc3Cl)c2C(N)=O)cc1,i,i,i,i,49,i,i,i,i
Cc1oc(-c2ccc3c(c2)OCCO3)cc1C(=O)O,i,i,i,i,64,i,93,56,74
CC1(C)Oc2ccc(NC(=O)C3COc4ccccc4O3)cc2O1 (centres undefined),168,i,i,4.9,64,i,i,i,i
CCOC(=O)N1CCC(Nc2ncnc3c2cnn3-c2ccc(C)cc2C)CC1,i,i,i,i,64,i,49,14,i
CCCCC(=O)Nc1ncc([N+](=O)[O-])s1,i,i,i,i,i,i,nt,nt,nt
Cc1ccc(C(=O)COC(=O)c2cccs2)cc1,198,i,i,7.5,47,i,i,i,i
CCCC(=O)Nc1nc2ccc(C(=O)OCC)cc2s1,i,i,i,i,i,i,nt,nt,nt
NC(=O)C1CCN(c2ccc(S(=O)(=O)N3CCC(Cc4ccccc4)CC3)cn2)CC1,i,i,i,i,64,i,55,i,i
Cc1c(C(=O)OCCOc2ccccc2)[nH]c2c1C(=O)CCC2,i,i,i,3.53,59.2,i,i,i,i
NC(=S)n1[nH]c(-c2ccc([N+](=O)[O-])cc2)c(N=Nc2ccc(Cl)cc2)c1=O,i,i,i,i,61,i,54,14,37
Cc1nnc(SCC(=O)Nc2cc(-c3cc(C)c(C)cc3C)nn2-c2ccccc2)s1,i,i,i,i,i,i,nt,nt,nt
COc1ccc(NC(=O)c2ccc(C)cc2)c(OC)c1,i,i,i,i,i,i,nt,nt,nt
CCCOc1ccc(C(=O)Nc2ccc(Cl)cn2)cc1,137,i,i,8.6,56,i,i,i,i
CCCc1n[nH]c2c1/C(=N/O)CC(c1ccccc1)C2 (centres undefined),i,i,i,i,45.4,i,43.7,i,i
c1csc(-c2csc3ncnc(NCCCN4CCOCC4)c23)c1,i,i,i,i,46.3,i,i,i,i
O=C(Nc1ccc2c(c1)OCO2)c1cc2nc(C3CC3)cc(C(F)(F)F)n2n1,i,i,i,i,i,i,nt,nt,nt
CC(=O)Oc1c(S(=O)(=O)c2ccccc2)c(C)nn1C(C)(C)C,i,i,i,i,i,i,nt,nt,nt
CC(=O)Nc1ccc(S(=O)(=O)NNC(=O)COc2cccc3ccccc23)cc1,i,i,i,i,i,i,nt,nt,nt
